Experimental data taken from ChEMBL document CHEMBL2331121, “Design, synthesis, and pharmacological characterization of N- and O-substituted 5,6,7,8-tetrahydro-4H-isoxazolo[4,5-d]azepin-3-ol analogues: novel 5-HT(2A)/5-HT(2C) receptor agonists with pro-cognitive properties” (J Med Chem, 2013).
The source made the active and inactive calls. No cut-off for these calls is given here.

Key:
[1] = molecular target: T1, 5-hydroxytryptamine receptor 2A (Homo sapiens, UniProt P28223); experiment: biochemical; format: cell-based, tsA201
[2] = molecular target: T1, 5-hydroxytryptamine receptor 2A; experiment: Agonist activity at human 5HT2A receptor expressed in HEK293 cells assessed as accumulation of IP1 incubated for 1 hr at 37 degC followed by 15 mins at RT by TR-FRET assay relative to 5HT; format: functional, cell-based
In short: (§1)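 Polyclonal HEK293 lines stably expressing human 5-HT2A (variant 1) or 5-HT2C (INI isoform), detached and suspended at 1 × 10⁷ cells/mL in HBSS with 20 mM HEPES, 1 mM CaCl₂, 1 mM MgCl₂, pH 7.4. Ligands in buffer with 40 mM LiCl. Incubated 1 h at 37 °C, then 15 min RT. IP1 read by HTRF 665/615 ratio. Triplicate, at least four times.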

[3] = molecular target: T2, 5-hydroxytryptamine receptor 2C (Homo sapiens) (UniProt P28335); experiment: Agonist activity at human 5HT2C receptor expressed in HEK293 cells assessed as accumulation of IP1 incubated for 1 hr at 37 degC followed by 15 mins at RT by TR-FRET assay relative to 5HT; format: functional, cell-based
T2 sequence (whole entry): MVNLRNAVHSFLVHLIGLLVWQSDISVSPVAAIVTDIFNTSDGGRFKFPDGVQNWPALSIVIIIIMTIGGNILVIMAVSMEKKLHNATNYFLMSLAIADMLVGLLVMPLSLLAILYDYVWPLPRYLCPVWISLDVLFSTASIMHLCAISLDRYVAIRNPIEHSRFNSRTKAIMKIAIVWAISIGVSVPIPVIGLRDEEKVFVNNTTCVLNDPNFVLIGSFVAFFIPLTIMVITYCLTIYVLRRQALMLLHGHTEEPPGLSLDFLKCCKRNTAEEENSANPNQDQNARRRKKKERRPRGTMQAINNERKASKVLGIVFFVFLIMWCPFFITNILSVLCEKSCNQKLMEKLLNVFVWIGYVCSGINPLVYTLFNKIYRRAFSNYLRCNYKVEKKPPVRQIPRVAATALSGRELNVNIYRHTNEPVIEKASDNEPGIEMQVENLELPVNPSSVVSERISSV
In short: as §1

[4] = molecular target: T3, 5-hydroxytryptamine receptor 2C (Homo sapiens, UniProt P28335); experiment: Displacement of [3H]mesulergine from human 5HT2C receptor expressed in tsA201 cell membranes after 1 hr by scintillation counting analysis
T3 sequence (P28335 whole entry): T2 sequence (whole entry)

[5] = molecular target: T2, 5-hydroxytryptamine receptor 2C (Homo sapiens); experiment: Agonist activity at human 5HT2C receptor expressed in HEK293 cells assessed as induction of intracellular calcium release by fluorescence assay relative to 5HT; format: functional, cell-based
In short: (§2)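 Stable polyclonal 5-HT2A or 5-HT2C HEK293 cells seeded on poly-D-lysine plates (6 × 10⁴ cells/well). Next day loaded with Fluo-4/AM for 1 h at 37 °C in HBSS/20 mM HEPES/1 mM CaCl₂/1 mM MgCl₂/2.5 mM probenecid, pH 7.4. Fluorescence (485 ex/525 em) recorded before and up to 90 s after agonist. Response relative to 5-HT on the same plate. Duplicate, at least three times.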

[6] = molecular target: T3, 5-hydroxytryptamine receptor 2C; experiment: Agonist activity at human 5HT2C receptor expressed in HEK293 cells assessed as induction of intracellular calcium release measured for 90 secs by fluorescence assay; format: functional, cell-based
[7] = molecular target: T3, 5-hydroxytryptamine receptor 2C; experiment: Agonist activity at human 5HT2C receptor expressed in HEK293 cells assessed as accumulation of IP1 incubated for 1 hr at 37 degC followed by 15 mins at RT by TR-FRET assay; format: functional, cell-based
[8] = molecular target: T1, 5-hydroxytryptamine receptor 2A; experiment: Agonist activity at human 5HT2A receptor expressed in HEK293 cells assessed as induction of intracellular calcium release measured for 90 secs by fluorescence assay; format: functional, cell-based
[9] = molecular target: T1, 5-hydroxytryptamine receptor 2A; experiment: Agonist activity at human 5HT2A receptor expressed in HEK293 cells assessed as induction of intracellular calcium release by fluorescence assay relative to 5HT; format: functional, cell-based
In short: as §2

[10] = molecular target: T1, 5-hydroxytryptamine receptor 2A; experiment: Agonist activity at human 5HT2A receptor expressed in HEK293 cells assessed as accumulation of IP1 incubated for 1 hr at 37 degC followed by 15 mins at RT by TR-FRET assay; format: functional, cell-based
[11] = molecular target: T4, 5-hydroxytryptamine receptor 2C (Rattus norvegicus) (UniProt P08909); experiment: Displacement of [125I]-N-(p-I-Bn)-THAZ from 5HT2C in rat cerebral cortex membrane at 300 uM after 1 hr by scintillation counting analysis; format: cell membranes
T4 sequence (whole entry): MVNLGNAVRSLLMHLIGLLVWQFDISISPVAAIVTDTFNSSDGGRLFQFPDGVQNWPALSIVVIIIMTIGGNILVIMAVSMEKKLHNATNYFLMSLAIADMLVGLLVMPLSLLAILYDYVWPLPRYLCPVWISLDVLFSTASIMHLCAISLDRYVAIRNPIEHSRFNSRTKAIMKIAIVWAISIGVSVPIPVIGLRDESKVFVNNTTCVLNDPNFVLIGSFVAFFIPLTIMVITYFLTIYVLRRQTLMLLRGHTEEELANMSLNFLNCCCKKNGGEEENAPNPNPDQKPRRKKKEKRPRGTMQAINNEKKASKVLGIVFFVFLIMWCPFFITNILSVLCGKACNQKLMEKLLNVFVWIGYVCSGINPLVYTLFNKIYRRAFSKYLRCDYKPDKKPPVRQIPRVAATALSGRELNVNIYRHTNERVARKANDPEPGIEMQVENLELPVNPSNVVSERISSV

[12] = molecular target: T1, 5-hydroxytryptamine receptor 2A; experiment: Agonist activity at human 5HT2A receptor expressed in HEK293 cells assessed as induction of intracellular calcium release at 1 mM measured for 90 secs by fluorescence assay; format: functional, cell-based
In short: (§3)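 Stable polyclonal h5-HT2A or h5-HT2C HEK293 cells plated on poly-D-lysine wells, loaded next day with Fluo-4/AM for 1 h at 37 °C. Buffer was HBSS with 20 mM HEPES, 1 mM CaCl₂, 1 mM MgCl₂, 2.5 mM probenecid, pH 7.4. Fluorescence read at 485/525 nm before and up to 90 s after agonist addition. Responses normalised to 5-HT on the same plate. Duplicate, 4−10 experiments.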

[13] = molecular target: T2, 5-hydroxytryptamine receptor 2C (Homo sapiens); experiment: Agonist activity at human 5HT2C receptor expressed in HEK293 cells assessed as induction of intracellular calcium release at 1 mM measured for 90 secs by fluorescence assay; format: functional, cell-based
In short: as §3

[14] = molecular target: T1, 5-hydroxytryptamine receptor 2A; experiment: Antagonist activity at human 5HT2A receptor expressed in HEK293 cells assessed as inhibition of 5HT-induced intracellular calcium release at 1 mM measured for 90 secs by fluorescence assay; format: functional, cell-based
In short: (§4)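 Fluo-4/Ca²⁺ read-out in stable h5-HT2A or h5-HT2C HEK293 cells (HBSS/HEPES/probenecid buffer, pH 7.4). Antagonist was added after the dye-loading wash, then cells were challenged with an EC₇₅−EC₈₅ concentration of 5-HT. Emission at 525 nm was monitored up to 90 s after agonist addition. Duplicate, repeated in independent experiments.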

[15] = molecular target: T2, 5-hydroxytryptamine receptor 2C (Homo sapiens); experiment: Antagonist activity at human 5HT2C receptor expressed in HEK293 cells assessed as inhibition of 5HT-induced intracellular calcium release at 1 mM measured for 90 secs by fluorescence assay; format: functional, cell-based
In short: as §4

[16] = molecular target: T1, 5-hydroxytryptamine receptor 2A; experiment: Agonist activity at human 5HT2A receptor expressed in HEK293 cells assessed as induction of intracellular calcium release up to 1000 uM measured up to 90 secs by fluorescence assay; format: functional, cell-based
In short: as §2

[17] = molecular target: T4, 5-hydroxytryptamine receptor 2C (Rattus norvegicus); experiment: Displacement of [125I]-N-(p-I-Bn)-THAZ from 5HT2C receptor in rat hippocampal membrane after 1 hr by scintillation counting analysis; format: cell membranes; conditions: Hippocampus
[18] = molecular target: T4, 5-hydroxytryptamine receptor 2C (Rattus norvegicus); experiment: Displacement of [125I]-N-(p-I-Bn)-THAZ from 5HT2C in rat cerebral cortex membrane up to 50 uM after 1 hr by scintillation counting analysis; format: cell membranes
[19] = molecular target: T4, 5-hydroxytryptamine receptor 2C (Rattus norvegicus); experiment: Displacement of [125I]-N-(p-I-Bn)-THAZ from 5HT2C receptor in rat midbrain membrane after 1 hr by scintillation counting analysis; format: cell membranes
[20] = molecular target: T4, 5-hydroxytryptamine receptor 2C (Rattus norvegicus); experiment: Displacement of [125I]-N-(p-I-Bn)-THAZ from 5HT2C receptor in rat cerebellum membrane after 1 hr by scintillation counting analysis; format: cell membranes

T1 sequence (P28223 whole entry): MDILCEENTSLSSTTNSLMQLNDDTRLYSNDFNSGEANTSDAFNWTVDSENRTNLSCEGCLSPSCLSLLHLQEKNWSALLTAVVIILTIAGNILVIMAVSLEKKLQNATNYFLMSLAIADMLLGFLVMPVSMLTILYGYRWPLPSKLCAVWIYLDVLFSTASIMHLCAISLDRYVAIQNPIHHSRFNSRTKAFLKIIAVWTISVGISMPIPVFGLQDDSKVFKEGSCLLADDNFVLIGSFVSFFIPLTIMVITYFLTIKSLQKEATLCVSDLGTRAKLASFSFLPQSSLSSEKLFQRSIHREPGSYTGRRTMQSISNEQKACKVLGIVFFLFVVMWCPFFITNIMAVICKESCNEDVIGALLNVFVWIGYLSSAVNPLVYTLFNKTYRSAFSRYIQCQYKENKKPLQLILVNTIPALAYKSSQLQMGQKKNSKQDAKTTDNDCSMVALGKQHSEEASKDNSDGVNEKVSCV

Structure (SMILES)	Ki ([1]; read-out: Ki) [µM]	Ki [4] [µM]	Activity [12]	Activity [13]	Activity [14]	EC50 ([6]; hek293, read-out: EC50) [µM]	EC50 ([6]; read-out: pEC50 (converted)) [µM]	EC50 ([8]; hek293, read-out: EC50) [µM]	EC50 ([8]; read-out: pEC50 (converted)) [µM]	Activity [15]	also measured
Clc1cccc(COc2cncc(N3CCNCC3)n2)c1	0.081	0.0093	–	–	–	–	–	–	–	–	Emax [2]: 90%; Emax [3]: 109%; Emax [5]: 103%; EC50 ([6]; read-out: EC50): 0.0019 µM; EC50 [7]: 0.0081 µM; EC50 ([8]; read-out: EC50): 0.076 µM; Emax [9]: 88%; EC50 [10]: 0.14 µM
N[C@@H](CCC(=O)O)C(=O)O	–	–	–	–	–	–	–	–	–	–	Activity [11]: inactive
C[C@H](N)Cn1ccc2cc(F)c(Cl)cc21	–	–	–	–	–	–	–	–	–	–	Emax [5]: 111%; EC50 ([6]; read-out: EC50): 0.0047 µM; EC50 ([8]; read-out: EC50): 0.027 µM; Emax [9]: 117%
Cn1oc2c(c1=O)CNCC2	–	–	inactive	inactive	inactive	> 1000	> 1000	> 1000	> 1000	inactive	–
CCn1oc2c(c1=O)CCN(C)CC2	> 300	> 300	inactive	inactive	inactive	> 1000	> 1000	> 1000	> 1000	inactive	Ki ([1]; read-out: pKi (converted)): > 316 µM
CCOc1noc2c1CCN(C)CC2	> 300	> 300	inactive	inactive	inactive	> 1000	> 1000	> 1000	> 1000	inactive	Ki ([1]; read-out: pKi (converted)): > 316 µM
CCOc1noc2c1CCNCC2	100	100	–	–	–	–	–	–	–	–	Emax [5]: 67%; EC50 ([6]; read-out: EC50): 3 µM; EC50 ([8]; read-out: EC50): 7.9 µM; Emax [9]: 42%
COc1noc2c1CCNCC2	300	300	–	–	–	–	–	–	–	–	Activity [16]: Active; Emax [5]: 80%; EC50 ([6]; read-out: EC50): 12 µM
NCCCC(=O)O	–	–	–	–	–	–	–	–	–	–	Activity [11]: inactive
CN1CCc2on(C)c(=O)c2CC1	> 300	> 300	inactive	inactive	inactive	> 1000	> 1000	> 1000	> 1000	inactive	Ki ([1]; read-out: pKi (converted)): > 316 µM
O=c1c2c(on1Cc1ccccc1I)CCNCC2	–	7.2	–	–	–	–	–	–	–	–	–
CN1CCN2c3ccccc3Cc3ccccc3C2C1 (stereo not given)	–	–	–	–	–	–	–	–	–	–	Activity [17]: inactive; Activity [18]: inactive; Activity [19]: inactive; Activity [20]: inactive
Oc1noc2c1CCNCC2	> 300	> 300	inactive	inactive	inactive	> 1000	> 1000	> 1000	> 1000	inactive	Ki ([1]; read-out: pKi (converted)): > 316 µM
NC[C@H](O)c1ccc(O)c(O)c1	–	–	–	–	–	–	–	–	–	–	Activity [11]: inactive
